Data on 16 compounds can be found in publication PMC6598223 (Saudi Pharmaceutical Journal : SPJ, 2019).

In assay [1] the test system is HeLa cells. As to the kind of experiment: Alamar Blue cytotoxicity assay, HeLa. The assay is classed as cell-based, human. The following applies: read-out: 24 h IC50 HeLa. The gist of the method:
(§1)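 Cells grown in DMEM with L-glutamine, 10% FBS and 1% penicillin–streptomycin at 37 °C, 5% CO2. They were seeded at 1 × 10^4 cells/well and grown 24 h, then given test compound dilutions in growth medium for 24 h. Alamar Blue was added (final 10 μg/ml) for 2–4 h at 37 °C, and fluorescence was read ([…]). Viability was calculated per line, and IC50s were averaged across HeLa, A549 and MDA-MB-231.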

Assay [2] has as its system A549 cells. Briefly: Alamar Blue cytotoxicity assay, A549. The format is cell-based, human. The essentials:
as §1

In assay [3] the test system is MDA-MB-231 cells. As to the kind of experiment: Alamar Blue cytotoxicity assay, MDA-MB-231. The format is cell-based, human. The following applies: read-out: 24 h IC50 MDA-MB-231. The essentials: as §1
(In general: The colour change of resazurin is a common sign of viable cells or microbes.)

Assay [4] has as its system HeLa, A549 and MDA-MB-231 cells. As to the kind of experiment: Average cytotoxicity over the tested cell lines. The assay is classed as cell-based. Particulars: Homo sapiens, 24 h, read-out: average IC50 against the tested cell lines. The essentials:
as §1

Assay [5] has as its target EGFR (Homo sapiens, UniProt P00533). Briefly: biochemical.
The target in assay [6] is VEGFR2 (Homo sapiens, UniProt P35968). As to the kind of experiment: biochemical.
Sequence of VEGFR2 (P35968 20-1356): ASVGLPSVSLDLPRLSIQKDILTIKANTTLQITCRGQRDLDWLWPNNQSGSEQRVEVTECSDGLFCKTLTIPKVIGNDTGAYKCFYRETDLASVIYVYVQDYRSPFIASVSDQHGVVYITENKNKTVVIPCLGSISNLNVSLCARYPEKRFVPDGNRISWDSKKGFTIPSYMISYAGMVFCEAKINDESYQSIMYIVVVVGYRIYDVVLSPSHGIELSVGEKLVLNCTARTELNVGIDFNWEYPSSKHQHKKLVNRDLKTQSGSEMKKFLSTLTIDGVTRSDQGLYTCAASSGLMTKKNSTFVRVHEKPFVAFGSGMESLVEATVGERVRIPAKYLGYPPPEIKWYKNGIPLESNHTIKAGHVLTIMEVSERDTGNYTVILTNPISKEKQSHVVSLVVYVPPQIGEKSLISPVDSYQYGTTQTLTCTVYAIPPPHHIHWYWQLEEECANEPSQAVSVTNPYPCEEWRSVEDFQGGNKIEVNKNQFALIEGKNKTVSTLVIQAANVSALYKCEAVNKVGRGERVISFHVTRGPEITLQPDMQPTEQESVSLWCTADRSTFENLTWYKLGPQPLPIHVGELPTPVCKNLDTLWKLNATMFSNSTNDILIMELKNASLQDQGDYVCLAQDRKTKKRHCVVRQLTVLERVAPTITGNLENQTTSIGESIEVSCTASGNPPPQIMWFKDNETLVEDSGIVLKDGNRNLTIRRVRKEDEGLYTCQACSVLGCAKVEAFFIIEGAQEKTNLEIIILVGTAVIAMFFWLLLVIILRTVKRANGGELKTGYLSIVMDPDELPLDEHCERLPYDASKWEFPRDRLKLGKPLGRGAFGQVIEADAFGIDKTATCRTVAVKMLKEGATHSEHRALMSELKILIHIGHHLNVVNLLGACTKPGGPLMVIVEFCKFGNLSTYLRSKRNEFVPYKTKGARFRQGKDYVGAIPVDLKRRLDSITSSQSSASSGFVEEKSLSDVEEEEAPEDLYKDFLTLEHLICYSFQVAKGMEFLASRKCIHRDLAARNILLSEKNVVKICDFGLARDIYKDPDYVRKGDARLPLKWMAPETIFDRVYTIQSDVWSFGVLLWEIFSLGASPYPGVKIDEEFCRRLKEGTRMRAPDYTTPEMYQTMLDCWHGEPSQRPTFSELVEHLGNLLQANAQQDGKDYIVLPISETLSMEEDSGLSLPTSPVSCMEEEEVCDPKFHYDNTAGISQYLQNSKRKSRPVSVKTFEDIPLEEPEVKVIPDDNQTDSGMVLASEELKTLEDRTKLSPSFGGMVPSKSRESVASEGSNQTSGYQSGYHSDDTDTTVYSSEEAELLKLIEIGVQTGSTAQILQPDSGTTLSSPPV
Assay [7] concerns HeLa cells. As to the kind of experiment: Annexin V/PI apoptosis assay. The format is cell-based, human. The following applies: 24 h. The gist of the method: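 HeLa cells were exposed to test compound at 5 or 10 μM for 24 h, with an untreated control. Apoptotic versus necrotic death was scored by annexin V/PI staining, reported as percentage of cells undergoing apoptosis.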
Assay [8] concerns caspase-3/7 in HeLa cells. Briefly: Caspase-3/7 activity assay. The following applies: 10 μM, 24 h. The format is cell-based, human. The gist of the method: (§2)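 HeLa cells were seeded at 1 × 10^5/well in duplicate and grown 24 h. They were then treated with test compound at 1, 5, 10 and 20 µM, with 0.1% DMSO (v/v) as control. After 24 h, activity was measured with the Caspase-Glo 3/7 (caspase-3/7), Caspase-Glo 8 (caspase-8) or Caspase-Glo 9 (caspase-9) kit.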

In assay [9] the test system is caspase-8 in HeLa cells. As to the kind of experiment: Caspase-8 activity assay. The format is cell-based, human. Particulars: 5 and 10 μM, 24 h. The essentials:
as §2

The test system of assay [10] is caspase-9 in HeLa cells. As to the kind of experiment: Caspase-9 activity assay. The format is cell-based, human. The following applies: 5 and 10 μM, 24 h. The gist of the method:
as §2

Assay [11] has as its system HeLa cells. As to the kind of experiment: ROS production. The assay is classed as cell-based, human. Particulars: 40 μM, 24 h. The gist of the method: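 HeLa cells were treated with test compound at 10 or 40 µM for 24 h, with 0.1% DMSO (v/v) as control. Intracellular superoxide was detected with the Muse Oxidative Stress Kit, and cells were analysed on a Muse Cell Analyzer. The read-out was the percentage of cells with elevated ROS.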

The mark [12] stands for this setting: Homo sapiens, A549, 24 h, read-out: 24 h IC50 A549, Alamar Blue, 24 h treatment.
The mark [13] stands for this setting: read-out: 24 h IC50 A549, Alamar Blue, 24 h treatment.

Read-outs that look alike come from different tables or passages of the source.

Sequence of EGFR (P00533 25-1210): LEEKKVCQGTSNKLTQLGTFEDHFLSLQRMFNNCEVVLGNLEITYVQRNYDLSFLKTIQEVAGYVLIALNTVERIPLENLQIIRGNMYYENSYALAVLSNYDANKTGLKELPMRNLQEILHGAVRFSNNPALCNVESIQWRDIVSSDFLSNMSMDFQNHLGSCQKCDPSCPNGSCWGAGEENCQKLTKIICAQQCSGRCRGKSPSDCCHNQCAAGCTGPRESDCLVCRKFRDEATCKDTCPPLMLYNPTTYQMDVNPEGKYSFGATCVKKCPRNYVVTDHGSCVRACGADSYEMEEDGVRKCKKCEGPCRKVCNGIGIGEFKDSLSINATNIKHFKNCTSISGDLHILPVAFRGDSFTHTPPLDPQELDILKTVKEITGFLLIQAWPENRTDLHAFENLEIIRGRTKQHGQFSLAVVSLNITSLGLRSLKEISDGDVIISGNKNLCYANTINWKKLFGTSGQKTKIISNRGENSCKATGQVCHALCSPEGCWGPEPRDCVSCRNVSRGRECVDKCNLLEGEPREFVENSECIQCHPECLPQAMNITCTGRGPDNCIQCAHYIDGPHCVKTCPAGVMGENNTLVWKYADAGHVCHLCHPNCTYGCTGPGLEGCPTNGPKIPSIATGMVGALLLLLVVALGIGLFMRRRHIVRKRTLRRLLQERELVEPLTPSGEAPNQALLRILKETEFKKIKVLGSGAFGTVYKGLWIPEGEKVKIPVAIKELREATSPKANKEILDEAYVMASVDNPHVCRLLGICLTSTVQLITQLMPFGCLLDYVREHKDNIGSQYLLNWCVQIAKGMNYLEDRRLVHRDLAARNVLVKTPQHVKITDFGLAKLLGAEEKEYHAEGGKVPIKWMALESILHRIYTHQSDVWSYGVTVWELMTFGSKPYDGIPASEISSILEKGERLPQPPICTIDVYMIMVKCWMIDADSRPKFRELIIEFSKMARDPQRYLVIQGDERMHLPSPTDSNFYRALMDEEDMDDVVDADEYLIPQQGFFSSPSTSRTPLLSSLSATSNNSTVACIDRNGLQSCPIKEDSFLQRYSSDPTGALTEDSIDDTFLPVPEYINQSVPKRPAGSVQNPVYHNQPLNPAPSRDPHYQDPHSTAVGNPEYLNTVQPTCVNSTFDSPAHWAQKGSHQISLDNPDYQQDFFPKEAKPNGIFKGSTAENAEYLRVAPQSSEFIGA

For `CCOC(=O)CN1C(=O)NC(c2ccccc2)(c2ccccc2)C1=O` [Compound 2, ethyl (5,5-diphenylhydantoin-3-yl)acetate], the half-inhibitory concentration (IC50) in assay [1] (Homo sapiens, HeLa, 24 h) is 241 ± 1.3 µM; in assay [2] (setting [12]) it was 108 ± 3.7 µM; in assay [3] (Homo sapiens, MDA-MB-231, 24 h), 263 ± 3.4 µM.

Take `NNC(=O)CN1C(=O)NC(c2ccccc2)(c2ccccc2)C1=O` [Compound 3, 2-(2,4-dioxo-5,5-diphenylimidazolidin-3-yl)acetohydrazide]: the IC50 is 236 ± 3.5 µM in assay [1] (Homo sapiens, HeLa, 24 h); 278 ± 7.5 µM in assay [2] (setting [12]); 278 ± 2 µM in assay [3] (Homo sapiens, MDA-MB-231, 24 h).

In the case of `O=C(CN1C(=O)NC(c2ccccc2)(c2ccccc2)C1=O)NN=Cc1ccc(Cl)cc1` [Compound 5, N'-(4-Chlorobenzylidene)-2-(2,5-dioxo-4,4-diphenylimidazolidin-1-yl)acetohydrazide], the IC50 in assay [1] (Homo sapiens, HeLa, 24 h) was 123 ± 2.6 µM; in assay [2] (setting [12]) it was 157 ± 1.4 µM; in assay [3] (Homo sapiens, MDA-MB-231, 24 h) it was 196 ± 1.7 µM.

Turning to `COc1ccc(C=NNC(=O)CN2C(=O)NC(c3ccccc3)(c3ccccc3)C2=O)cc1OC` [Compound 8, N′-(3,4-Dimethoxybenzylidene)-2-(2,5-dioxo-4,4-diphenylimidazolidin-1-yl)acetohydrazide], the half-inhibitory concentration (IC50) in [1] (Homo sapiens, HeLa, 24 h) is 60 ± 3.3 µM; in assay [2] (setting [12]), 162 ± 2.3 µM; in [3] (Homo sapiens, MDA-MB-231, 24 h), 154 ± 1.1 µM.

`COc1cc(C=NNC(=O)CN2C(=O)NC(c3ccccc3)(c3ccccc3)C2=O)ccc1O` [Compound 9, 2-(2,5-Dioxo-4,4-diphenylimidazolidin-1-yl)-N′-(4-hydroxy-3-methoxybenzylidene)acetohydrazide]: the IC50 in [1] (Homo sapiens, HeLa, 24 h) stood at 50 ± 1 µM; in assay [2] (setting [12]) it was 175 ± 4.3 µM; in assay [3] (Homo sapiens, MDA-MB-231, 24 h) it was 136 ± 3.9 µM.

Take `O=C(CN1C(=O)NC(c2ccccc2)(c2ccccc2)C1=O)NN=Cc1ccc2c(c1)OCO2` [Compound 10, N′-(Benzo[d][1,3]dioxol-5-ylmethylene)-2-(2,5-dioxo-4,4-diphenylimidazolidin-1-yl)acetohydrazide]: the IC50 worked out at 113 ± 0.9 µM in [1] (Homo sapiens, HeLa, 24 h); 267 ± 6 µM in [2] (setting [12]); 200 ± 4.1 µM in assay [3] (Homo sapiens, MDA-MB-231, 24 h).

As to `COc1cc(C=NNC(=O)CN2C(=O)NC(c3ccccc3)(c3ccccc3)C2=O)cc(OC)c1OC` [Compound 11, 2-(2,5-Dioxo-4,4-diphenylimidazolidin-1-yl)-N′-(3,4,5-trimethoxybenzylidene)acetohydrazide], the half-maximal inhibitory concentration (IC50) in assay [1] (Homo sapiens, HeLa, 24 h) came out at 53 ± 2.1 µM; in assay [2] (setting [12]), 170 ± 4.2 µM; in assay [3] (Homo sapiens, MDA-MB-231, 24 h), 133 ± 0.7 µM.

For the compound `COc1cc(OC)c(OC)cc1C=NNC(=O)CN1C(=O)NC(c2ccccc2)(c2ccccc2)C1=O` [Compound 12], the half-maximal inhibitory concentration (IC50) was 39 ± 3.1 µM in [1] (Alamar Blue, 24 h treatment); 116 ± 1.3 µM in assay [2] (setting [13]); more than 350 µM in assay [3] (Alamar Blue, 24 h treatment).

Consider `O=C(CN1C(=O)NC(c2ccccc2)(c2ccccc2)C1=O)NN=Cc1c[nH]c2ccccc12` [Compound 13, N′-((1H-indol-3-yl)methylene)-2-(2,5-dioxo-4,4-diphenylimidazolidin-1-yl)acetohydrazide], for which the 50% inhibitory concentration (IC50) came to 10 ± 2.1 µM in [1] (Homo sapiens, HeLa, 24 h); 160 ± 0.8 µM in [2] (setting [12]); 156 ± 3.1 µM in [3] (Homo sapiens, MDA-MB-231, 24 h); 109 µM in assay [4]; 0.1 ± 0.02 µM in assay [5]; 0.47 ± 0.09 µM in [6].

Regarding `O=C(CN1C(=O)NC(c2ccccc2)(c2ccccc2)C1=O)NN=C1C(=O)Nc2ccccc21` [Compound 14, 2-(2,5-Dioxo-4,4-diphenylimidazolidin-1-yl)-N′-(2-oxoindolin-3-ylidene)acetohydrazide], the IC50 is 30 ± 2.6 µM in [1] (Homo sapiens, HeLa, 24 h); 116 ± 1.6 µM in [2] (setting [12]); 123 ± 0.8 µM in [3] (Homo sapiens, MDA-MB-231, 24 h).

`O=C(CN1C(=O)NC(c2ccccc2)(c2ccccc2)C1=O)NN=C1C(=O)Nc2ccc(Cl)cc21` [Compound 15, N′-(5-Chloro-2-oxoindolin-3-ylidene)-2-(2,5-dioxo-4,4-diphenylimidazolidin-1-yl)acetohydrazide]: the IC50 in assay [1] (Homo sapiens, HeLa, 24 h) amounted to 53 ± 2.2 µM; in assay [2] (setting [12]), 72 ± 3 µM; in [3] (Homo sapiens, MDA-MB-231, 24 h) it was 311 ± 5.5 µM.

Turning to `O=C(CN1C(=O)NC(c2ccccc2)(c2ccccc2)C1=O)NN=C1C(=O)Nc2ccc(F)cc21` [Compound 16, 2-(2,5-Dioxo-4,4-diphenylimidazolidin-1-yl)-N′-(5-fluoro-2-oxoindolin-3-ylidene)acetohydrazide], the IC50 in assay [1] (Homo sapiens, HeLa, 24 h) came out at 18.5 ± 1.6 µM; in assay [2] (setting [12]), 95 ± 1 µM; in assay [3] (Homo sapiens, MDA-MB-231, 24 h), 64 ± 0.6 µM; in assay [4], 59 µM; in [5] it was 6.17 ± 0.22 µM; in assay [6] it was 0.09 ± 0.01 µM. Further, the figures for the “percentage of apoptotic cells” value in assay [7] (5 μM) and in assay [7] (10 μM) were 48.6% and 63.4%, respectively. Further, the “change of caspase-3/7 activity” value in assay [8] is reported as “approximately 40%”. Moreover, the “change of caspase-8 activity” value in assay [9] is given as “no significant changes”. The “change of caspase-9 activity” value in [10] is “no significant changes”. In assay [11], the “cells with increased level of ROS production” value was 37.7%.

In the case of `O=C(CN1C(=O)NC(c2ccccc2)(c2ccccc2)C1=O)NN=C1C(=O)Nc2ccc(Br)cc21` [Compound 17, N′-(5-Bromo-2-oxoindolin-3-ylidene)-2-(2,5-dioxo-4,4-diphenylimidazolidin-1-yl)acetohydrazide], the IC50 in assay [1] (Homo sapiens, HeLa, 24 h) is 29 ± 1.7 µM; in [2] (setting [12]) it was 77 ± 1.5 µM; in assay [3] (Homo sapiens, MDA-MB-231, 24 h), 138 ± 2.6 µM; in assay [4], 81 µM.

Regarding `O=C(CN1C(=O)NC(c2ccccc2)(c2ccccc2)C1=O)NN=C1C(=O)Nc2ccc([N+](=O)[O-])cc21` [Compound 18, 2-(2,5-Dioxo-4,4-diphenylimidazolidin-1-yl)-N′-(5-nitro-2-oxoindolin-3-ylidene)acetohydrazide], the IC50 turned out to be 30 ± 1.2 µM in assay [1] (Homo sapiens, HeLa, 24 h); 229 ± 5.2 µM in assay [2] (setting [12]); 80 ± 0.7 µM in assay [3] (Homo sapiens, MDA-MB-231, 24 h); 113 µM in assay [4]; 0.37 ± 0.01 µM in assay [5]; 2.52 ± 0.09 µM in assay [6].

With `COc1ccc2c(c1)C(=NNC(=O)CN1C(=O)NC(c3ccccc3)(c3ccccc3)C1=O)C(=O)N2` [Compound 19, 2-(2,5-Dioxo-4,4-diphenylimidazolidin-1-yl)-N′-(5-methoxy-2-oxoindolin-3-ylidene)acetohydrazide], the IC50 in assay [1] (Homo sapiens, HeLa, 24 h) came to 118 ± 1.3 µM; in assay [2] (setting [12]) it was 170 ± 2.2 µM; in [3] (Homo sapiens, MDA-MB-231, 24 h), 174 ± 2.9 µM.

In the case of `CC(=O)O[C@@]12CO[C@@H]1C[C@H](O)[C@@]1(C)C(=O)[C@H](O)C3=C(C)[C@@H](OC(=O)[C@H](O)[C@@H](NC(=O)OC(C)(C)C)c4ccccc4)C[C@@](O)([C@@H](OC(=O)c4ccccc4)[C@H]21)C3(C)C` [Docetaxel, reference compound], the IC50 in [1] (Homo sapiens, HeLa, 24 h) was determined as 100 ± 3.8 µM; in assay [2] (setting [12]) it was 100 µM; in [2] (setting [13]), 50 ± 1.3 µM; in assay [3] (Homo sapiens, MDA-MB-231, 24 h), 100 ± 2.2 µM; in assay [4], 83 µM.

One may read the IC50 as the concentration at which inhibition is half-maximal.
